Key:
Trypanosoma cruzi [1] = test: Antitrypanosomal activity against bloodstream trypomastigote stage of Trypanosoma cruzi Y infected in monkey LLC-MK2 cells measured after 24 hrs by neubauer chamber method; type: functional; conditions: LLC-MK2, in Primates
Method in brief: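 Y strain trypomastigotes taken from LLC-MK2 culture supernatant and held in RPMI-1640 with 10% FBS. Seeded at 4×10^5 cells/well and treated in triplicate for 24 h at 37 °C, 5% CO2. Motile parasites counted in a Neubauer chamber against untreated wells. IC50 by nonlinear regression from at least seven concentrations. Experiment repeated; SD < 10% of mean required.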

Trypanosoma cruzi [2] = test: Antitrypanosomal activity against Trypanosoma cruzi Dm28c epimastigotes measured after 4 to 5 days by neubauer chamber method; type: functional
Method in brief: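 Dm28c epimastigotes in LIT with 10% FBS, 1% hemin and gentamycin at 27 °C. Seeded at 10^6 cells/well and treated in triplicate for 4 days (table footnote: 5 days). Parasites counted in a Neubauer chamber against untreated wells as 100%. IC50 by nonlinear regression from at least five concentrations. Experiment repeated; only values with SD < 10% of mean kept.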

[3] = Cytotoxicity against mouse J774A.1 cells after 24 to 72 hrs by MTT assay; type: cell-based, J774.A1; conditions: read-out: MNCC
Method in brief: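 J774A.1 macrophages in DMEM with 10% heat-inactivated FBS at 37 °C, 5% CO2. Seeded at 1×10^5 cells/well, 24 h preincubation, then compounds at 1–100 µg/mL for 72 h (table footnote: viability at 24 h). MTT 2 h, formazan dissolved in DMSO, absorbance read at 570 nm. Highest non-cytotoxic concentration reported.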

[4] = Selectivity index, ratio of highest non-cytotoxic concentration for mouse J774A.1 cells to CC50 for bloodstream trypomastigote stage of Trypanosoma cruzi Y infected in monkey LLC-MK2 cells; type: toxicity, cell-based; conditions: read-out: Selectivity Index
Method in brief: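 Selectivity index is the highest non-cytotoxic concentration in J774A.1 macrophages divided by the 50% value against Y strain trypomastigotes measured after 24 h.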

Trypanosoma cruzi [5] = test: Potency index, ratio of benznidazole CC50 to compound CC50 for Trypanosoma cruzi Dm28c epimastigotes; type: functional
Trypanosoma cruzi [6] = test: Induction of apoptosis in bloodstream trypomastigote stage of Trypanosoma cruzi Y infected in monkey LLC-MK2 cells assessed as necrotic cells at 2.2 uM measured after 24 hrs by Annexin-V-FITC/propidium iodide staining based flow cytometric method (reference value: 0.014%); type: functional
Trypanosoma cruzi [7] = test: Induction of apoptosis in bloodstream trypomastigote stage of Trypanosoma cruzi Y infected in monkey LLC-MK2 cells assessed as necrotic cells at 4.4 uM measured after 24 hrs by Annexin-V-FITC/propidium iodide staining based flow cytometric method (reference value: 0.014%); type: functional
Trypanosoma cruzi [8] = test: Induction of apoptosis in bloodstream trypomastigote stage of Trypanosoma cruzi Y infected in monkey LLC-MK2 cells assessed as late apoptotic cells at 2.2 uM measured after 24 hrs by Annexin-V-FITC/propidium iodide staining based flow cytometric method (reference value: 0.27%); type: functional
Trypanosoma cruzi [9] = test: Induction of apoptosis in bloodstream trypomastigote stage of Trypanosoma cruzi Y infected in monkey LLC-MK2 cells assessed as late apoptotic cells at 4.4 uM measured after 24 hrs by Annexin-V-FITC/propidium iodide staining based flow cytometric method (reference value: 0.27%); type: functional
Trypanosoma cruzi [10] = test: Induction of apoptosis in bloodstream trypomastigote stage of Trypanosoma cruzi Y infected in monkey LLC-MK2 cells assessed as early apoptotic cells at 2.2 uM measured after 24 hrs by Annexin-V-FITC/propidium iodide staining based flow cytometric method (reference value: 0.31%); type: functional
Trypanosoma cruzi [11] = test: Induction of apoptosis in bloodstream trypomastigote stage of Trypanosoma cruzi Y infected in monkey LLC-MK2 cells assessed as early apoptotic cells at 4.4 uM measured after 24 hrs by Annexin-V-FITC/propidium iodide staining based flow cytometric method (reference value: 0.31%); type: functional
Trypanosoma cruzi [12] = test: Potency index, ratio of benznidazole CC50 to compound CC50 for bloodstream trypomastigote stage of Trypanosoma cruzi Y infected in monkey LLC-MK2 cells; type: functional
[13] = target: Cruzipain (Trypanosoma cruzi) (UniProt P25779); test: Inhibition of Trypanosoma cruzi cruzain at 50 uM using Z-phe-Arg-aminomethylcoumarin as substrate pretreated for 10 mins measured for 5 mins by fluorometric method relative to control
Method in brief: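 Cruzain at 0.5 nM in 0.1 M sodium acetate pH 5.5 with 0.1 mM β-mercaptoethanol and 0.01% Triton X-100. Compound screened at 50 µM after a 10-min preincubation with enzyme, then 2.5 µM Z-FR-AMC added. AMC fluorescence (ex 340/em 440 nm) followed for 5 min. Activity taken from initial rates relative to a DMSO control. Two independent experiments, each in triplicate.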

Trypanosoma cruzi [14] = test: Induction of apoptosis in bloodstream trypomastigote stage of Trypanosoma cruzi Y infected in monkey LLC-MK2 cells assessed as necrotic cells at 5 uM measured after 24 hrs by Annexin-V-FITC/propidium iodide staining based flow cytometric method (reference value: 0.014%); type: functional
Trypanosoma cruzi [15] = test: Induction of apoptosis in bloodstream trypomastigote stage of Trypanosoma cruzi Y infected in monkey LLC-MK2 cells assessed as necrotic cells at 25 uM measured after 24 hrs by Annexin-V-FITC/propidium iodide staining based flow cytometric method (reference value: 0.014%); type: functional
Trypanosoma cruzi [16] = test: Induction of apoptosis in bloodstream trypomastigote stage of Trypanosoma cruzi Y infected in monkey LLC-MK2 cells assessed as necrotic cells at 1.6 uM measured after 24 hrs by Annexin-V-FITC/propidium iodide staining based flow cytometric method (reference value: 0.014%); type: functional
Trypanosoma cruzi [17] = test: Induction of apoptosis in bloodstream trypomastigote stage of Trypanosoma cruzi Y infected in monkey LLC-MK2 cells assessed as necrotic cells at 3.2 uM measured after 24 hrs by Annexin-V-FITC/propidium iodide staining based flow cytometric method (reference value: 0.014%); type: functional
Trypanosoma cruzi [18] = test: Induction of apoptosis in bloodstream trypomastigote stage of Trypanosoma cruzi Y infected in monkey LLC-MK2 cells assessed as late apoptotic cells at 1.6 uM measured after 24 hrs by Annexin-V-FITC/propidium iodide staining based flow cytometric method (reference value: 0.27%); type: functional
Trypanosoma cruzi [19] = test: Induction of apoptosis in bloodstream trypomastigote stage of Trypanosoma cruzi Y infected in monkey LLC-MK2 cells assessed as late apoptotic cells at 3.2 uM measured after 24 hrs by Annexin-V-FITC/propidium iodide staining based flow cytometric method (reference value: 0.27%); type: functional
Trypanosoma cruzi [20] = test: Induction of apoptosis in bloodstream trypomastigote stage of Trypanosoma cruzi Y infected in monkey LLC-MK2 cells assessed as early apoptotic cells at 1.6 uM measured after 24 hrs by Annexin-V-FITC/propidium iodide staining based flow cytometric method (reference value: 0.31%); type: functional
Trypanosoma cruzi [21] = test: Induction of apoptosis in bloodstream trypomastigote stage of Trypanosoma cruzi Y infected in monkey LLC-MK2 cells assessed as early apoptotic cells at 3.2 uM measured after 24 hrs by Annexin-V-FITC/propidium iodide staining based flow cytometric method (reference value: 0.31%); type: functional

Chain of Cruzipain (Trypanosoma cruzi) (P25779 123-467 limits assumed): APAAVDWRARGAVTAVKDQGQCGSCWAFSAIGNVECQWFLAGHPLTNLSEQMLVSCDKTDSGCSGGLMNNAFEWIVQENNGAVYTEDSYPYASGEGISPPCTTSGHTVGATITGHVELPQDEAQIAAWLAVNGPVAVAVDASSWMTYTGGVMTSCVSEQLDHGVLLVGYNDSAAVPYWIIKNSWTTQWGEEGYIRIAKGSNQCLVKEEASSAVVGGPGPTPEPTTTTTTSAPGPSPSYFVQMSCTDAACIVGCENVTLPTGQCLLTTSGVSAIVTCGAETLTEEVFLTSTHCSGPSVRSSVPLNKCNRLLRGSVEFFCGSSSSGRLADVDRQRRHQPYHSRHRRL

SMILES	CC50 (Trypanosoma cruzi [1])	CC50 (Trypanosoma cruzi [2])	MNTC [3]	selectivity ratio [4]	further results
C/C(=N\N=c1/scc(-c2ccc(Br)cc2)n1C)c1ccccn1	2.2 µM	3.2 µM	33 µM	15	Ratio (Trypanosoma cruzi [5]): 15; Activity (Trypanosoma cruzi [6]): 3%; Activity (Trypanosoma cruzi [7]): 3.15%; Activity (Trypanosoma cruzi [8]): 4%; Activity (Trypanosoma cruzi [9]): 4.7%; Activity (Trypanosoma cruzi [10]): 38%; Activity (Trypanosoma cruzi [11]): 35%
C/C(=N\N=c1/scc(-c2cccc([N+](=O)[O-])c2)n1C)c1ccccn1	2.4 µM	7.8 µM	82 µM	34	Ratio (Trypanosoma cruzi [12]): 3
CNC(=S)N/N=C(\C)c1ccccn1	8.8 µM		22 µM	2.5	
C/C(=N\N=c1/scc(-c2ccc(Cl)c(Cl)c2)n1-c1ccccc1)c1ccccn1	1.9 µM	13.9 µM	8 µM	4	
C/C(=N\N=c1/scc(-c2ccc(Br)cc2)n1-c1ccccc1)c1ccccn1	1.8 µM	6.3 µM	10 µM	6	
C/C(=N\N=c1/scc(-c2ccc(Cl)cc2)n1-c1ccccc1)c1ccccn1	2 µM	9.1 µM	13 µM	7	
C/C(=N\N=c1/scc(-c2ccccc2)n1-c1ccccc1)c1ccccn1	6.3 µM	93.4 µM	51 µM	8	
C/C(=N\N=c1/scc(-c2ccc([N+](=O)[O-])cc2)n1C)c1ccccn1	7 µM	13.7 µM	36 µM	5	
C/C(=N\N=c1/scc(-c2ccc3ccccc3c2)n1C)c1ccccn1	3 µM	8.2 µM	30 µM	10	
C/C(=N\N=c1/scc(-c2ccc(F)cc2)n1C)c1ccccn1	5.6 µM	8.5 µM	12 µM	2	
C/C(=N\N=c1/scc(-c2ccc(Cl)cc2)n1C)c1ccccn1	4.5 µM		20 µM	4	
COc1ccc(-c2cs/c(=N\N=C(/C)c3ccccn3)n2C)cc1	4.6 µM	4.5 µM	20 µM	4	
C/C(=N\N=c1/scc(-c2ccc(F)cc2)n1-c1ccccc1)c1ccccn1	3.9 µM	3.1 µM	35 µM	9	inhibition [13]: 58%
C/C(=N\N=c1/scc(-c2ccccc2)n1C)c1ccccn1	4 µM	56 µM	4 µM	1	inhibition [13]: 70%
O=C(Cn1ccnc1[N+](=O)[O-])NCc1ccccc1 [BENZNIDAZOLE]	6.2 µM	48.8 µM	44.7 µM	7.2	Activity (Trypanosoma cruzi [14]): 4.2%; Activity (Trypanosoma cruzi [15]): 56.4%
C/C(=N\N=c1/sc(C)c(-c2ccc(Br)cc2)n1-c1ccccc1)c1ccccn1	3.1 µM	17.1 µM	30 µM	10	
C/C(=N\N=c1/scc(-c2cccc([N+](=O)[O-])c2)n1-c1ccccc1)c1ccccn1	1.9 µM	11 µM	10 µM	5	
C/C(=N\N=c1/scc(-c2ccc(Cl)cc2Cl)n1-c1ccccc1)c1ccccn1	1.6 µM	2.7 µM	81 µM	50 to 51	Ratio (Trypanosoma cruzi [12]): 4 - 5; Ratio (Trypanosoma cruzi [5]): 18; Activity (Trypanosoma cruzi [16]): 2.9%; Activity (Trypanosoma cruzi [17]): 3.2%; Activity (Trypanosoma cruzi [18]): 4%; Activity (Trypanosoma cruzi [19]): 4.3%; Activity (Trypanosoma cruzi [20]): 39.5%; Activity (Trypanosoma cruzi [21]): 39.4%
C/C(=N\N=c1/sc(C)c(-c2ccc(Br)cc2)n1C)c1ccccn1	3.4 µM	2.9 µM	68 µM	20	
C/C(=N\N=c1/scc(-c2ccc3ccccc3c2)n1-c1ccccc1)c1ccccn1	6.1 µM	1.9 µM	51 µM	8	
C/C(=N\N=c1/sc(C)c(-c2ccccc2)n1C)c1ccccn1	2.7 µM	6.2 µM	97 µM	36	inhibition [13]: 73%
C/C(=N\N=c1/sc(C)c(-c2ccccc2)n1-c1ccccc1)c1ccccn1	2.3 µM	15.5 µM	43 µM	19	
C/C(=N\N=c1/scc(-c2ccc(Cl)cc2Cl)n1C)c1ccccn1	13 µM	31.6 µM	14 µM	1	
C/C(=N\N=c1/scc(-c2ccc(Cl)c(Cl)c2)n1C)c1ccccn1	2.3 µM	6.9 µM	11 µM	5	Ratio (Trypanosoma cruzi [12]): 3; Ratio (Trypanosoma cruzi [5]): 7
C/C(=N\N=c1/scc(-c2ccc(-c3ccccc3)cc2)n1C)c1ccccn1	2.2 µM	66.6 µM	6 µM	3	
C/C(=N\N=c1/scc(-c2ccc(-c3ccccc3)cc2)n1-c1ccccc1)c1ccccn1	2 µM	47.3 µM	7 µM	4	
C/C(=N\N=c1/scc(-c2ccc([N+](=O)[O-])cc2)n1-c1ccccc1)c1ccccn1	3.1 µM	87.4 µM	23 µM	7	
